# From PubChem BioAssay
# Most compounds without a hit are left out; they make up all but 2.8% or so of the library.
# PAFAH2 inh = PAFAH2 (human) inhibition. Q99487. recombinant PAFAH2, FP-rhodamine activity probe, fluorescence polarization. inhibition, % at 3.39 µM. 340,000 compounds, 0.99% hits;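 active means inhibition above the mean over all tested compounds plus 3 SD, cut at about 30% in these data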;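 further: inhibitors block probe labeling of enzyme so polarization drops; 0% = enzyme with DMSO and 100% = wells lacking PAFAH2 protein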
# HTRA1 inhibitor = inhibitors of human serine peptidase HTRA1; inhibition, % at 5.96 µM; AID 504803; 340,000 compounds, 0.5% hits; recombinant HTRA1, FP-rhodamine activity-based probe, fluorescence polarization; Q92743; in the data active means inhibition above about 36%;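 further: 0% = enzyme with DMSO and 100% = wells lacking enzyme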
# pPAFAH FP inh = pPAFAH (human) enzyme inhibition | AID 463082 | 330,000 compounds, 1.5% hits | recombinant pPAFAH, FP-rhodamine probe fluorescence polarization | Q13093 | inhibition, % at 3.39 µM;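 active means inhibition above the mean inhibition across the screen plus 3 SD, cut at about 25% in these data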;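 further: inhibitors block binding of the rhodamine activity-based probe so polarization drops; 0% = enzyme with DMSO and 100% = wells lacking pPAFAH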
# PAFAH1B3 inh = inhibitors of human PAFAH1B3; Q15102; inhibition, % at 3.39 µM; recombinant PAFAH1B3, FP-rhodamine probe, fluorescence polarization; AID 492972; 340,000 compounds, 0.28% hits;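 active means inhibition above the screen-wide average of all tested compounds plus 3 SD, cut at about 25% in these data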;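 further: 0% = enzyme with DMSO only and 100% = wells lacking PAFAH1B3 protein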
# ABHD4 inh = inhibits mouse alpha/beta hydrolase domain 4; purified mABHD4, FP-Rh probe fluorescence polarization; 370,000 compounds, 0.54% hits; AID 720543; inhibition, % at 8.92 µM; Q8VD66;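 active means inhibition exceeding the mean over every tested compound plus 3 SD, cut at about 30% in these data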;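 further: 0% = plate median of compound wells and 100% = S159A mutant with DMSO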
# Target sequence (Q8VD66 whole entry, looked up, the tested form may be a part): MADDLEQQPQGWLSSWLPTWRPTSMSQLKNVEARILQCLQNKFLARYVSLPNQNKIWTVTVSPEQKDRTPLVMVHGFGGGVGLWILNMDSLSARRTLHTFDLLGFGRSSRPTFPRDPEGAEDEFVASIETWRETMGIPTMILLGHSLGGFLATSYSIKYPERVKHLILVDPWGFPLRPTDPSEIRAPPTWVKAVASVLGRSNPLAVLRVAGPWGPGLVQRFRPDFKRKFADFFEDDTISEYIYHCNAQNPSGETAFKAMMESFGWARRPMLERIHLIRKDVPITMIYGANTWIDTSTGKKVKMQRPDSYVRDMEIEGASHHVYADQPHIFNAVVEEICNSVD
#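 Test system: mABHD4 protein; Read-out basis: % inhibition; Incubation: 45 min + 60 min at 25 °C; Repeats: single replicate; Technique: fluorescence polarization with parallel and perpendicular emission, 525/598 nm; Compound: 8.92 µM, single dose; Benchmarks: full inhibition S159A mutant plus DMSO, zero as sample-well median.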
# PAFAH1B2 FP inh = inhibitors of human PAFAH1B2 | P68402 | recombinant PAFAH1B2, FP-rhodamine activity probe, fluorescence polarization | inhibition, % at 3.39 µM | 340,000 compounds, 1.2% hits;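 active means inhibition above the mean of all tested compounds plus 3 SD, cut at about 24% in these data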;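 further: 0% = enzyme with DMSO and 100% = wells lacking PAFAH1B2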
# pPAFAH FP conf = pPAFAH (human) inhibition, confirmed. shares compounds with pPAFAH FP inh. recombinant pPAFAH, FP-Rh probe fluorescence polarization. inhibition, % at 3.39 µM. 2,300 compounds, 72% hits;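 active means mean inhibition of the triplicate above the hit cutoff set for the earlier primary screen, cut at about 25% in these data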;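 further: 0% = enzyme with DMSO and 100% = wells lacking pPAFAH enzyme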
# Active calls of the source: *; x = no result given.
SMILES,PAFAH2 inh,HTRA1 inhibitor,pPAFAH FP inh,PAFAH1B3 inh,ABHD4 inh,PAFAH1B2 FP inh,pPAFAH FP conf
O=C1c2ccc(-c3ccc(F)cc3OCc3ccccc3)cc2S(=O)(=O)c2cccc(C(=O)N3CCCC3)c21,8,-4,46*,5,x,12,45*
N/C(=N\OC(=O)C12CC3CC(CC(C3)C1)C2)c1ccccc1,1,3,-5,5,3,2,x
CC[C@@H](OP(=O)(O)[C@@H](C)N)C(=O)O,x,x,x,x,5,x,x
CC(=O)c1ccc(NC(=O)COC(=O)c2ccccc2Sc2ccccc2C#N)cc1,8,-9,-1,8,-18,0,x
C#CCCCN([C@@H](CC(C)C)C(=O)OC)S(=O)(=O)c1ccccc1Br,x,x,x,x,-4,x,x
C=CCN1C(=O)[C@@H](CC(=O)NCCCC)[C@]2(C(=O)OCC)CCCCC/C=C/12,x,x,x,x,-1,x,x
Cc1cccc(N2CCN(C(=O)c3ccc(CS(=O)Cc4cccc(Cl)c4)o3)CC2)c1C (stereo not drawn),7,-19,43*,8,2,2,19
COC(=O)C1=CC[C@@H](NC(=O)OC(C)(C)C)[C@H](O)[C@H]1O[Si](C)(C)C(C)(C)C,x,x,x,x,-6,x,x
COc1cc(-c2csc(C)n2)ccc1O,5,0,2,-2,8,3,x
CCN(CC)c1ccc(N2C(=O)CSC2=S)cc1,-15,31,48*,-15,13,-5,3
CC(C)NC(=O)NC(=O)COC(=O)/C=C/c1ccc2c(c1)OCO2,7,-1,-4,5,0,2,x
COc1ccc(-c2coc3cc(OC(=O)N4CCOCC4)ccc3c2=O)cc1,7,1,51*,5,1,-8,43*
Cc1ccc2nc(-c3ccc(NC(=O)CSc4nnc(-c5ccccc5)n4Cc4ccco4)cc3)sc2c1,x,x,x,x,-42,x,x
CC(=O)c1cc(-c2ccc(Oc3ccccc3)cc2)c(=O)n2c1CCC2,x,x,x,x,-2,x,x
CCOC(=O)[C@]12CCCC=C1N(CCCOC)C(=O)[C@@H]2CC(=O)NCc1ccc(OC)c(OC)c1,x,x,x,x,0,x,x
CCOC(=O)Cc1cc(=O)n2[nH]c(-c3ccccc3)c(-c3ccccc3)c2n1,-4,-13,43*,-18,-6,-5,19
CN(C)C(CNC(=O)c1cc(-c2ccco2)nc2ccccc12)c1ccccc1 (stereo not drawn),6,19,61*,8,13,4,23
N#CCC(=O)Nc1ncn(Cc2ccccc2Cl)n1,2,-2,35*,1,12,2,3
Cn1c(SC2CCCC2)nnc1-c1ccco1,x,x,x,x,1,x,x
CCN(CC)S(=O)(=O)c1cccc(N=Nc2sc(N)nc2C)c1,13,10,26*,4,4,-2,x
C=C(C)Cn1c(-c2ccc(OC)cc2)nc2ccccc21,6,-6,78*,9,-3,2,12
COc1ccc(C(=O)n2cc(C(=O)c3cc(C)ccc3O)cn2)cc1,0,4,5,-7,9,1,x
O=C(COC(=O)c1cc2c(s1)CCC2)Nc1ccc(F)cc1,87*,-6,44*,10,-1,-1,38*
Cc1ccc(CNC2=NCCCCC2)n1C,4,7,53*,4,-1,1,3
CCNc1ccc(C(=O)N/N=C/c2c(C)nn(-c3ccccc3)c2N2CCCC2)cc1[N+](=O)[O-],-2,3,3,6,7,3,x
O=C(Nc1ccc(S(=O)(=O)Nc2ccccc2)cc1)C1COc2ccccc2O1 (stereo not drawn),-7,-49,40*,6,-27,-6,35*
COc1cc(-c2nc(-c3cccnc3)no2)cc(OC)c1OC,3,1,40*,7,-6,7,2
CN(C)c1ccnc(SCc2ccccc2Cl)c1C#N,0,-31,35*,7,-2,6,23
O=S(=O)(NCc1cn(Cc2ccccc2)nn1)c1ccccc1Br,x,x,x,x,3,x,x
Clc1ccc2nc(CNc3nc(N4CCOCC4)nc4c3ncn4-c3ccsc3)[nH]c2c1,x,x,x,x,-12,x,x
